The values that follow come from ChEMBL document CHEMBL1127523, “Design and synthesis of side-chain conformationally restricted phenylalanines and their use for structure-activity studies on tachykinin NK-1 receptor” (J Med Chem, 1994).

Holding throughout (type): functional
The species entered for experiment [1] is Cavia porcellus. Description: (§1) pKB value of compound was determined in presence of antagonist RP-67580 at conc. of 10e-7 M. In outline:
(§2)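 Guinea pig ileum strips (1 cm, terminal portion, males 300–400 g) in oxygenated Tyrode at 37 °C, 1 g tension. Agonist added cumulatively, doubling bath concentration at each steady response. Antagonist RP-67,580, one concentration (10⁻⁷ M), preincubated 5 min before first agonist addition. pKB = log(dose ratio − 1) − log([antagonist]); three independent determinations.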

The species entered for experiment [2] is Cavia porcellus. The experiment is described as §1. The source holds these as a separate data set.
The species entered for experiment [3] is Cavia porcellus. The experiment in a line: pKb value of compound was determined in presence of antagonist RP-67580 at conc. of 10e-7 M. In outline:
as §2

Starred links: 1 amine or outer side, 2 acyl side, 3 side chain; linkers in the order of their positions; H or OH if unused. Non-standard residues stand in square brackets, D forms with d. Residues, ends and D or L forms follow the SMILES beside them. Gly(9-fluorenyl) = N[C@H](C(=O)O)C1c2ccccc2-c2ccccc21; X1 = O=C([C@@H](N[*:1])C1CCc2ccccc21)[*:2]; Dip = N[C@H](C(=O)O)C(c1ccccc1)c1ccccc1

`CSCC[C@H](NC(=O)[C@H](CC(C)C)NC(=O)[C@@H]1CCCN1C(=O)[C@@H](NC(=O)[C@H](Cc1ccccc1)NC(=O)[C@H](CCC(N)=O)NC(=O)[C@H](CCC(N)=O)NC(=O)[C@@H]1CCCN1C(=O)[C@H](CCCCN)NC(=O)[C@@H]1CCCN1C(=O)[C@@H](N)CCCN=C(N)N)C(c1ccccc1)c1ccccc1)C(N)=O` (H-RPKPQQF[Dip]PLM-NH2): the pKB in the experiment filed under Cavia porcellus [1] came out at 7.25.
With `CSCC[C@H](NC(=O)[C@H](CC(C)C)NC(=O)CNC(=O)[C@H](Cc1ccccc1)NC(=O)/C(=C\c1ccccc1)NC(=O)[C@H](CCC(N)=O)NC(=O)[C@H](CCC(N)=O)NC(=O)[C@@H]1CCCN1C(=O)[C@H](CCCCN)NC(=O)[C@@H]1CCCN1C(=O)[C@@H](N)CCCN=C(N)N)C(N)=O`, in the experiment listed under Cavia porcellus [2], the pKb is 7.15.
The same measure, in the same setting: for `CSCC[C@H](NC(=O)[C@H](CC(C)C)NC(=O)CNC(=O)[C@@H](NC(=O)[C@H](Cc1ccccc1)NC(=O)[C@H](CCC(N)=O)NC(=O)[C@H](CCC(N)=O)NC(=O)[C@@H]1CCCN1C(=O)[C@H](CCCCN)NC(=O)[C@@H]1CCCN1C(=O)[C@@H](N)CCCN=C(N)N)C(c1ccccc1)c1ccccc1)C(N)=O` the value was 6.9.
The same measure, in the same setting: the figure for `CSCC[C@H](NC(=O)[C@H](CC(C)C)NC(=O)[C@@H]1CCCN1C(=O)[C@H](Cc1ccccc1)NC(=O)[C@H](Cc1ccccc1)NC(=O)[C@H](CCC(N)=O)NC(=O)[C@H](CCC(N)=O)NC(=O)[C@@H]1CCCN1C(=O)[C@H](CCCCN)NC(=O)[C@@H]1CCCN1C(=O)[C@@H](N)CCCN=C(N)N)C(N)=O` is 6.97; for `CSCC[C@H](NC(=O)[C@H](CC(C)C)NC(=O)CNC(=O)[C@H](Cc1ccccc1)NC(=O)[C@@H](NC(=O)[C@H](CCC(N)=O)NC(=O)[C@H](CCC(N)=O)NC(=O)[C@@H]1CCCN1C(=O)[C@H](CCCCN)NC(=O)[C@@H]1CCCN1C(=O)[C@@H](N)CCCN=C(N)N)C1c2ccccc2-c2ccccc21)C(N)=O` it is 7.1.
In the case of `CSCC[C@H](NC(=O)[C@H](CC(C)C)NC(=O)CNC(=O)[C@@H](NC(=O)[C@@H](NC(=O)[C@H](CCC(N)=O)NC(=O)[C@H](CCC(N)=O)NC(=O)[C@@H]1CCCN1C(=O)[C@H](CCCCN)NC(=O)[C@@H]1CCCN1C(=O)[C@@H](N)CCCN=C(N)N)C1CCc2ccccc21)C1c2ccccc2-c2ccccc21)C(N)=O` (stereo partly specified) (H-RPKPQQ[X1][Gly(9-fluorenyl)]GLM-NH2), the pKb in the experiment listed under Cavia porcellus [3] came out at 7.1.
